Values joined by “and” are separate entries in the source; they are usually repeats but may differ in a detail not shown here. Identical values can stand only once.
Key:
Type in all cases: toxicity, cell-based
HEK-293T [1] = assay: Incucyte cell viability with HEK293T; conditions: human, 10 µM, compound concentration 10 uM; also: filed as whole numbers so only -1 and 0 and 1 occur
Fibroblast [2] = assay: Multiplex assay against human fibroblast; conditions: 10 µM, compound concentration 10 uM
Summary of the method: (§1)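 Live cells carried four stains from seeding: Hoechst33342, BioTracker Green Microtubule Cytoskeleton Dye, MitoTracker Red and Annexin V Alexa Fluor 680. They were imaged on a CQ1 microscope at 37°C and 5% CO2 after compound addition. Using CellPathfinder machine-learning gating, cells were split into Hoechst high-intensity objects or normal cells, normal cells into healthy, pyknosed or fragmented nuclei, and pyknosed cells into mitotic or apoptotic; tubulin, mitochondrial-mass and membrane-permeability phenotypes are per cents of healthy-nucleus cells.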

Fibroblast [3] = assay: Incucyte cell viability with human fibroblast; conditions: 10 µM, compound concentration 10 uM; also: filed as whole numbers so only -1 and 0 and 1 occur
U2OS [4] = assay: Multiplex assay against U2OS; conditions: human, 10 µM, compound concentration 10 uM; summary of the method: as §1
U2OS [5] = assay: Incucyte cell viability with U2OS; conditions: human, 10 µM, compound concentration 10 uM; also: filed as whole numbers so only -1 and 0 and 1 occur
HEK-293T [6] = assay: Multiplex assay against HEK293T; conditions: human, 10 µM, compound concentration 10 uM; summary of the method: as §1;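 as to Population Tubulin-Different-Phenotype (%): share of the cells with healthy nuclei that show this phenotype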
[7] = 0 h, replicate number 1, timepoint 0 hours
[8] = 6 h, replicate number 1, timepoint 6 hours
[9] = 12 h, replicate number 1, timepoint 12 hours
[10] = 18 h, replicate number 1, timepoint 18 hours
[11] = 24 h, replicate number 1, timepoint 24 hours

COc1ccccc1-c1cc(Nc2cccc(CS(N)(=O)=O)c2)ncn1
Growth Rate (HEK-293T [1]; [7]): 0 | Growth Rate (HEK-293T [1]; [8]): 0 | Growth Rate (HEK-293T [1]; [9]): 0 | Growth Rate (HEK-293T [1]; [10]): 0 | Growth Rate (HEK-293T [1]; [11]): 0 | Population Apoptotic (%) (Fibroblast [2]; 12 h, replicate 1): 70% and 60% | Population Fragmented Nuclei (%) (Fibroblast [2]; 12 h, replicate 1): 24% and 28% | Population Healthy Nuclei (%) (Fibroblast [2]; 12 h, replicate 1): 62% and 53% | Population Hoechst High Intensity Objects (%) (Fibroblast [2]; 12 h, replicate 1): 11% and 10% | Population Membrane Permeable-Phenotype (%) (Fibroblast [2]; 12 h, replicate 1): 9% | Population Mitochondria Different-Phenotype (%) (Fibroblast [2]; 12 h, replicate 1): 4% | Population Mitotic Cells (%) (Fibroblast [2]; 12 h, replicate 1): 29% and 39% | Population Normal (%) (Fibroblast [2]; 12 h, replicate 1): 88% and 89% | Population Pyknosed Nuclei (%) (Fibroblast [2]; 12 h, replicate 1): 13% and 17% | Total Cell Count (Fibroblast [2]; 12 h, replicate 1): 208 and 254 | Population Apoptotic (%) (Fibroblast [2]; 12 h, replicate 2): 50% and 75% | Population Fragmented Nuclei (%) (Fibroblast [2]; 12 h, replicate 2): 63% and 72% | Population Healthy Nuclei (%) (Fibroblast [2]; 12 h, replicate 2): 31% and 20% | Population Hoechst High Intensity Objects (%) (Fibroblast [2]; 12 h, replicate 2): 34% and 40% | Population Membrane Permeable-Phenotype (%) (Fibroblast [2]; 12 h, replicate 2): 16% and 10% | Population Mitochondria Different-Phenotype (%) (Fibroblast [2]; 12 h, replicate 2): 8% and 20% | Population Mitotic Cells (%) (Fibroblast [2]; 12 h, replicate 2): 50% and 25% | Population Normal (%) (Fibroblast [2]; 12 h, replicate 2): 65% and 59% | Population Pyknosed Nuclei (%) (Fibroblast [2]; 12 h, replicate 2): 5% and 8% | Population Tubulin-Different-Phenotype (%) (Fibroblast [2]; 12 h, replicate 2): 25% and 30% | Total Cell Count (Fibroblast [2]; 12 h, replicate 2): 58 and 84 | Population Apoptotic (%) (Fibroblast [2]; 24 h, replicate 1): 75% and 66% | Population Fragmented Nuclei (%) (Fibroblast [2]; 24 h, replicate 1): 25% and 23% | Population Healthy Nuclei (%) (Fibroblast [2]; 24 h, replicate 1): 60% and 57% | Population Hoechst High Intensity Objects (%) (Fibroblast [2]; 24 h, replicate 1): 14% and 10% | Population Membrane Permeable-Phenotype (%) (Fibroblast [2]; 24 h, replicate 1): 7% | Population Mitochondria Different-Phenotype (%) (Fibroblast [2]; 24 h, replicate 1): 4% and 11% | Population Mitotic Cells (%) (Fibroblast [2]; 24 h, replicate 1): 24% and 33% | Population Normal (%) (Fibroblast [2]; 24 h, replicate 1): 85% and 89% | Population Pyknosed Nuclei (%) (Fibroblast [2]; 24 h, replicate 1): 14% and 19% | Total Cell Count (Fibroblast [2]; 24 h, replicate 1): 267 and 188 | Population Apoptotic (%) (Fibroblast [2]; 24 h, replicate 2): 50% | Population Fragmented Nuclei (%) (Fibroblast [2]; 24 h, replicate 2): 54% and 70% | Population Healthy Nuclei (%) (Fibroblast [2]; 24 h, replicate 2): 40% and 26% | Population Hoechst High Intensity Objects (%) (Fibroblast [2]; 24 h, replicate 2): 30% and 28% | Population Membrane Permeable-Phenotype (%) (Fibroblast [2]; 24 h, replicate 2): 21% and 13% | Population Mitochondria Different-Phenotype (%) (Fibroblast [2]; 24 h, replicate 2): 0% | Population Mitotic Cells (%) (Fibroblast [2]; 24 h, replicate 2): 50% | Population Normal (%) (Fibroblast [2]; 24 h, replicate 2): 70% and 71% | Population Pyknosed Nuclei (%) (Fibroblast [2]; 24 h, replicate 2): 5% and 3% | Population Tubulin-Different-Phenotype (%) (Fibroblast [2]; 24 h, replicate 2): 28% and 26% | Total Cell Count (Fibroblast [2]; 24 h, replicate 2): 50 and 80 | Growth Rate (Fibroblast [3]; [7]): 0 | Growth Rate (Fibroblast [3]; [8]): 0 | Growth Rate (Fibroblast [3]; 6 h, replicate number 2, timepoint 6 hours): 1 | Growth Rate (Fibroblast [3]; [9]): 0 | Growth Rate (Fibroblast [3]; [10]): 0 | Growth Rate (Fibroblast [3]; [11]): 0 | Population Apoptotic (%) (U2OS [4]; 12 h, replicate 1): 53% and 27% | Population Fragmented Nuclei (%) (U2OS [4]; 12 h, replicate 1): 10% and 8% | Population Healthy Nuclei (%) (U2OS [4]; 12 h, replicate 1): 82% and 84% | Population Membrane Permeable-Phenotype (%) (U2OS [4]; 12 h, replicate 1): 13% and 7% | Population Mitochondria Different-Phenotype (%) (U2OS [4]; 12 h, replicate 1): 23% and 20% | Population Mitotic Cells (%) (U2OS [4]; 12 h, replicate 1): 46% and 72% | Population Normal (%) (U2OS [4]; 12 h, replicate 1): 93% and 98% | Population Pyknosed Nuclei (%) (U2OS [4]; 12 h, replicate 1): 7% and 6% | Population Tubulin-Different-Phenotype (%) (U2OS [4]; 12 h, replicate 1): 19% and 10% | Total Cell Count (U2OS [4]; 12 h, replicate 1): 160 and 443 | Population Apoptotic (%) (U2OS [4]; 12 h, replicate 2): 0% and 25% | Population Fragmented Nuclei (%) (U2OS [4]; 12 h, replicate 2): 9% | Population Healthy Nuclei (%) (U2OS [4]; 12 h, replicate 2): 75% and 86% | Population Hoechst High Intensity Objects (%) (U2OS [4]; 12 h, replicate 2): 16% and 11% | Population Membrane Permeable-Phenotype (%) (U2OS [4]; 12 h, replicate 2): 17% and 9% | Population Mitochondria Different-Phenotype (%) (U2OS [4]; 12 h, replicate 2): 21% | Population Mitotic Cells (%) (U2OS [4]; 12 h, replicate 2): 100% and 75% | Population Normal (%) (U2OS [4]; 12 h, replicate 2): 83% and 88% | Population Tubulin-Different-Phenotype (%) (U2OS [4]; 12 h, replicate 2): 12% and 34% | Total Cell Count (U2OS [4]; 12 h, replicate 2): 138 and 311 | Population Apoptotic (%) (U2OS [4]; 24 h, replicate 1): 68% and 25% | Population Healthy Nuclei (%) (U2OS [4]; 24 h, replicate 1): 79% and 93% | Population Hoechst High Intensity Objects (%) (U2OS [4]; 24 h, replicate 1): 3% and 2% | Population Membrane Permeable-Phenotype (%) (U2OS [4]; 24 h, replicate 1): 16% and 7% | Population Mitochondria Different-Phenotype (%) (U2OS [4]; 24 h, replicate 1): 30% and 18% | Population Mitotic Cells (%) (U2OS [4]; 24 h, replicate 1): 31% and 75% | Population Normal (%) (U2OS [4]; 24 h, replicate 1): 96% and 97% | Population Tubulin-Different-Phenotype (%) (U2OS [4]; 24 h, replicate 1): 22% | Total Cell Count (U2OS [4]; 24 h, replicate 1): 230 and 545 | Population Apoptotic (%) (U2OS [4]; 24 h, replicate 2): 62% and 50% | Population Healthy Nuclei (%) (U2OS [4]; 24 h, replicate 2): 63% and 91% | Population Mitochondria Different-Phenotype (%) (U2OS [4]; 24 h, replicate 2): 33% and 31% | Population Mitotic Cells (%) (U2OS [4]; 24 h, replicate 2): 37% and 50% | Population Normal (%) (U2OS [4]; 24 h, replicate 2): 78% and 93% | Population Tubulin-Different-Phenotype (%) (U2OS [4]; 24 h, replicate 2): 23% and 33% | Total Cell Count (U2OS [4]; 24 h, replicate 2): 157 and 384 | Growth Rate (U2OS [5]; [7]): 0 | Growth Rate (U2OS [5]; [8]): 0 | Growth Rate (U2OS [5]; [9]): 0 | Growth Rate (U2OS [5]; [10]): 0 | Growth Rate (U2OS [5]; [11]): 0 | Population Apoptotic (%) (HEK-293T [6]; 12 h, replicate 1): 31% and 19% | Population Fragmented Nuclei (%) (HEK-293T [6]; 12 h, replicate 1): 21% and 13% | Population Healthy Nuclei (%) (HEK-293T [6]; 12 h, replicate 1): 58% and 71% | Population Hoechst High Intensity Objects (%) (HEK-293T [6]; 12 h, replicate 1): 17% and 8% | Population Membrane Permeable-Phenotype (%) (HEK-293T [6]; 12 h, replicate 1): 3% | Population Mitochondria Different-Phenotype (%) (HEK-293T [6]; 12 h, replicate 1): 6% and 5% | Population Mitotic Cells (%) (HEK-293T [6]; 12 h, replicate 1): 68% and 80% | Population Normal (%) (HEK-293T [6]; 12 h, replicate 1): 82% and 91% | Population Pyknosed Nuclei (%) (HEK-293T [6]; 12 h, replicate 1): 20% and 15% | Population Tubulin-Different-Phenotype (%) (HEK-293T [6]; 12 h, replicate 1): 5% and 3% | Total Cell Count (HEK-293T [6]; 12 h, replicate 1): 577 and 663 | Population Apoptotic (%) (HEK-293T [6]; 12 h, replicate 2): 8% and 20% | Population Fragmented Nuclei (%) (HEK-293T [6]; 12 h, replicate 2): 11% and 9% | Population Healthy Nuclei (%) (HEK-293T [6]; 12 h, replicate 2): 84% and 85% | Population Hoechst High Intensity Objects (%) (HEK-293T [6]; 12 h, replicate 2): 1% and 3% | Population Membrane Permeable-Phenotype (%) (HEK-293T [6]; 12 h, replicate 2): 2% and 0% | Population Mitochondria Different-Phenotype (%) (HEK-293T [6]; 12 h, replicate 2): 7% and 12% | Population Mitotic Cells (%) (HEK-293T [6]; 12 h, replicate 2): 91% | Population Normal (%) (HEK-293T [6]; 12 h, replicate 2): 98% and 96% | Population Pyknosed Nuclei (%) (HEK-293T [6]; 12 h, replicate 2): 4% and 5% | Population Tubulin-Different-Phenotype (%) (HEK-293T [6]; 12 h, replicate 2): 6% and 7% | Total Cell Count (HEK-293T [6]; 12 h, replicate 2): 2027 and 1134 | Population Apoptotic (%) (HEK-293T [6]; 24 h, replicate 1): 24% and 33% | Population Fragmented Nuclei (%) (HEK-293T [6]; 24 h, replicate 1): 14% and 19% | Population Healthy Nuclei (%) (HEK-293T [6]; 24 h, replicate 1): 76% and 63% | Population Hoechst High Intensity Objects (%) (HEK-293T [6]; 24 h, replicate 1): 4% and 13% | Population Membrane Permeable-Phenotype (%) (HEK-293T [6]; 24 h, replicate 1): 8% | Population Mitochondria Different-Phenotype (%) (HEK-293T [6]; 24 h, replicate 1): 3% and 5% | Population Mitotic Cells (%) (HEK-293T [6]; 24 h, replicate 1): 75% and 66% | Population Normal (%) (HEK-293T [6]; 24 h, replicate 1): 95% and 86% | Population Pyknosed Nuclei (%) (HEK-293T [6]; 24 h, replicate 1): 8% and 17% | Population Tubulin-Different-Phenotype (%) (HEK-293T [6]; 24 h, replicate 1): 6% | Total Cell Count (HEK-293T [6]; 24 h, replicate 1): 801 and 590 | Population Apoptotic (%) (HEK-293T [6]; 24 h, replicate 2): 11% and 13% | Population Healthy Nuclei (%) (HEK-293T [6]; 24 h, replicate 2): 66% and 86% | Population Hoechst High Intensity Objects (%) (HEK-293T [6]; 24 h, replicate 2): 3% | Population Membrane Permeable-Phenotype (%) (HEK-293T [6]; 24 h, replicate 2): 6% and 3% | Population Mitotic Cells (%) (HEK-293T [6]; 24 h, replicate 2): 88% and 86% | Population Normal (%) (HEK-293T [6]; 24 h, replicate 2): 96% | Population Pyknosed Nuclei (%) (HEK-293T [6]; 24 h, replicate 2): 2% and 4% | Population Tubulin-Different-Phenotype (%) (HEK-293T [6]; 24 h, replicate 2): 9% and 23% | Total Cell Count (HEK-293T [6]; 24 h, replicate 2): 3407 and 1342

— ChEMBL document CHEMBL4689842, “EUbOPEN Chemogenomics Library wave 1” (2021)
